Activity calls are given as the source filed them. The rule behind the calls is not given here.
What was measured:
[1] = biological target: cGMP-specific 3',5'-cyclic phosphodiesterase (Homo sapiens, UniProt O76074); assay: Inhibition of PDE5
[2] = Selectivity ratio of IC50 for PDE11 to IC50 for PDE5
Outline: (§1)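 The selectivity value is the IC50 at PDE11 or PDE6 divided by the IC50 at PDE5.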

[3] = Selectivity ratio of IC50 for PDE6 to IC50 for PDE5; outline: as §1
[4] = Metabolic stability in human liver microsomes assessed as compound remaining after 30 mins; assay type: ADME, Microsome; details: read-out: Stability
Rattus norvegicus [5] = species on record: Rattus norvegicus; assay: Antihypertensive activity in spontaneously hypertensive rat assessed as decrease of mean arterial blood pressure; assay type: functional, Artery
Outline: (§2)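 Spontaneously hypertensive rats were dosed orally, or IV in some cases, with compound levels and blood pressure monitored. The read-out was the decrease in mean arterial pressure (MAP), scored as + for a 10–15 mmHg drop and ++ for a drop of >15 mmHg. Oral dosing at 5 mg/kg was followed for up to 20 h post dose.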

hERG (KCNH2) = hERG (KCNH2) (Homo sapiens, UniProt Q12809); assay: Displacement of [3H]dofetilide from human ERG expressed in HEK293 cells at 10 uM; assay type: cell-based; details: HEK293 cells that express human ERG, probe [3H]dofetilide
[6] = biological target: Voltage-gated inwardly rectifying potassium channel KCNH2 (Homo sapiens, UniProt Q12809); assay: Inhibition of human ERG expressed by patch clam electrophysiology assay
[7] = Inhibition of PDE6
[8] = Volume of distribution at steady state in Beagle dog at 0.2 mg/kg, iv; assay type: ADME, organism-based, Canis lupus familiaris; parameters: dose 0.2 mg/kg, route intravenous; details: in vivo, read-out: Vdss
Outline: (§3)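 Beagle dogs of about 10 kg were dosed at 0.2–0.5 mpk. From the plasma profile, terminal half-life was reported in h, clearance in mL/min/kg and steady-state volume of distribution in L/kg.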

[9] = Half life in human liver microsomes; assay type: ADME, Microsome
[10] = Clearance in Beagle dog at 0.2 mg/kg, iv; assay type: ADME, organism-based, Canis lupus familiaris; parameters: dose 0.2 mg/kg, route intravenous; details: in vivo; outline: as §3
Rattus norvegicus [11] = assay: Antihypertensive activity in spontaneously hypertensive rat assessed as decrease of mean arterial blood pressure at 1.5 mg/kg, iv after 2 hrs; assay type: functional, Artery
Outline: (§4)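 Spontaneously hypertensive rats received a single IV dose of 1.5 mg/kg. Mean arterial blood pressure was monitored after dosing, and the decrease in MAP was read at 2 h and 6 h post dose. Compound blood levels were also monitored, including the free fraction at 6 h.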

Rattus norvegicus [12] = assay: Antihypertensive activity in spontaneously hypertensive rat assessed as decrease of mean arterial blood pressure at 5 mg/kg, po up to 20 hrs; assay type: functional, organism-based; parameters: dose 5 mg/kg; details: Artery; outline: as §2
Rattus norvegicus [13] = assay: Antihypertensive activity in spontaneously hypertensive rat assessed as decrease of mean arterial blood pressure at 5 mg/kg, po; assay type: functional, Artery; outline: as §2
[14] = Half life in Beagle dog at 0.2 mg/kg, iv; assay type: ADME, organism-based, Canis lupus familiaris; parameters: dose 0.2 mg/kg, route intravenous; details: in vivo; outline: as §3
Rattus norvegicus [15] = assay: Antihypertensive activity in spontaneously hypertensive rat assessed as decrease of mean arterial blood pressure at 1.5 mg/kg, iv after 6 hrs; assay type: functional, Artery; outline: as §4

Chain of hERG (KCNH2) (Q12809 whole entry): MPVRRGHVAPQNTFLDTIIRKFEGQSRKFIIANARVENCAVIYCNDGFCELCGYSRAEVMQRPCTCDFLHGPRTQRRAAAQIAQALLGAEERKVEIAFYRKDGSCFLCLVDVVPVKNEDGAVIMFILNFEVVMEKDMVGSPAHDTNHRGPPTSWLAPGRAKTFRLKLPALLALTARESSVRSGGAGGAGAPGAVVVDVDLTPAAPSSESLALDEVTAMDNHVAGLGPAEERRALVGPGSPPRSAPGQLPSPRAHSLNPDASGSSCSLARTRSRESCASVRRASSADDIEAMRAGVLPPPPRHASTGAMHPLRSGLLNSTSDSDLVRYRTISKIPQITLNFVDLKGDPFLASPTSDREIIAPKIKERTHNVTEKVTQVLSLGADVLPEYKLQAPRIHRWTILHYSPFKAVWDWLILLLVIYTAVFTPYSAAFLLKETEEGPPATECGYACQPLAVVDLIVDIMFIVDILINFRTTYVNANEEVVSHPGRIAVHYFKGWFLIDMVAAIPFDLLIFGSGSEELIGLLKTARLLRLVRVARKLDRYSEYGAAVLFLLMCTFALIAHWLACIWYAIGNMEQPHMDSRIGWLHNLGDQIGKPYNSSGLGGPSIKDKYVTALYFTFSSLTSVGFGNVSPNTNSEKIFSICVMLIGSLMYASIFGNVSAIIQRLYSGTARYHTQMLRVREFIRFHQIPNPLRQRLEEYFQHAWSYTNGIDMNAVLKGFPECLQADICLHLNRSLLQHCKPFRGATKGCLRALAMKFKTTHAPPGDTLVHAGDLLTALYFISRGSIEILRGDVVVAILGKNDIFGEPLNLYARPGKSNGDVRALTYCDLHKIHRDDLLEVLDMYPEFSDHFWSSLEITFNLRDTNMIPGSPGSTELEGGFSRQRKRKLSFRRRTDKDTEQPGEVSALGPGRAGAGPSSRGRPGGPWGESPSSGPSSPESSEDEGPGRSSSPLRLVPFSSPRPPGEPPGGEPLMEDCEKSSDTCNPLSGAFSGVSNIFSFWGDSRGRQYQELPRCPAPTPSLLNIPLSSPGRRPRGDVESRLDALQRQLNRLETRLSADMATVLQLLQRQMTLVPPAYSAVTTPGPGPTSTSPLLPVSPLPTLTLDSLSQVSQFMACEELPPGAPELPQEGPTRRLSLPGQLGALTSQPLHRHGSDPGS
Chain of Voltage-gated inwardly rectifying potassium channel KCNH2 (Q12809 whole entry): as above

## Cc1nn(CCOCC(F)(F)F)c2c(Nc3ccncn3)nc(N3CCN[C@@H](C)C3)nc12
[1]
  IC50: 0.94 nM

## CCc1nn(CCOCC(F)(F)F)c2c(Nc3ccncn3)nc(NCCN)nc12
[2]
  Ratio IC50: > 210
[3]
  Ratio IC50: > 210
[1]
  IC50: 9.52 nM

## CCc1nn(CCOCC(F)(F)F)c2c(Nc3ccncn3)nc(N3CCCNCC3)nc12
[2]
  Ratio IC50: 635
[3]
  Ratio IC50: 69
[1]
  IC50: 3.15 nM

## CCc1nn(CCOCC(F)(F)F)c2c(Nc3ccccn3)nc(N3CCNCC3)nc12
[2]
  Ratio IC50: 450
[3]
  Ratio IC50: 150
[4]
  remaining at 0.5 h: 91%
[1]
  IC50: 0.65 nM

## Cc1ccnc(Nc2nc(N3CCNCC3)nc3c(C)nn(CCOCC(F)(F)F)c23)c1
[2]
  Ratio IC50: 280
[3]
  Ratio IC50: 510
[4]
  remaining at 0.5 h: 75%
[1]
  IC50: 1.84 nM

## CCc1nn(CCOCC(F)(F)F)c2c(Nc3ccncn3)nc(N3CCCN(C)CC3)nc12
[2]
  Ratio IC50: 287
[3]
  Ratio IC50: 309
[1]
  IC50: 6.48 nM

## Cc1nn(CCOCC(F)(F)F)c2c(Nc3ccncn3)nc(N3CCN[C@H](C)C3)nc12
[1]
  IC50: 0.14 nM
Rattus norvegicus [5]
  Activity: >15 mmHg
hERG (KCNH2)
  inhibition at 10 µM: 24.7%

## CCc1nn(CCOCC(F)(F)F)c2c(Nc3cc(C)ccn3)nc(N3CCNCC3)nc12
[2]
  Ratio IC50: 170
[3]
  Ratio IC50: 220
[4]
  remaining at 0.5 h: 80%
[1]
  IC50: 3.28 nM

## Cc1cccc(Nc2nc(N3CCNCC3)nc3c(C)nn(CCOCC(F)(F)F)c23)n1
[1]
  IC50: 0.78 nM
hERG (KCNH2)
  inhibition at 10 µM: 40%
[6]
  IC50: 560 nM

## CCc1nn(CCOCC(F)(F)F)c2c(Nc3ccncn3)nc(N3CCNCC3)nc12
[1]
  IC50: 0.15 nM
Rattus norvegicus [5]
  Activity: 10 mmHg

## CCc1nn(CCOCC(F)(F)F)c2c(Nc3ccc(F)cc3)nc(N3CCNCC3)nc12
[1]
  IC50: 0.09 nM

## CCc1nn(CCOCC(F)(F)F)c2c(Nc3ccncn3)nc(N3CCOCC3)nc12
[2]
  Ratio IC50: 5100
[3]
  Ratio IC50: 107
[1]
  IC50: 3.92 nM

## CCc1nn(CCOCC(F)(F)F)c2c(Nc3cccc(C)n3)nc(N3CCNCC3)nc12
[1]
  IC50: 1.01 nM

## CCCOCCn1nc(CC)c2nc(N3CCNCC3)nc(Nc3ccccn3)c21
[1]
  IC50: 0.3 nM

## CCCc1nn(C)c2c(=O)[nH]c(-c3cc(S(=O)(=O)N4CCN(C)CC4)ccc3OCC)nc12
[7]
  IC50: 30 nM

## CCc1nn(CCOCC(F)(F)F)c2c(Nc3ccncn3)nc(N3CCNC(=O)C3)nc12
[1]
  IC50: 2.96 nM

## CCc1nn(CCOCC(F)(F)F)c2c(Nc3ccncn3)nc(N(C)C3CCN(C)CC3)nc12
[2]
  Ratio IC50: 5650
[3]
  Ratio IC50: 285
[4]
  remaining at 0.5 h: 31%
[1]
  IC50: 0.35 nM

## CCOCCn1nc(CC)c2nc(N3CCNCC3)nc(Nc3cccc(C)n3)c21
[7]
  IC50: 946 nM

## Cc1nn(CCOCC(F)(F)F)c2c(Nc3ccncn3)nc(N3CCCNCC3)nc12
[2]
  Ratio IC50: 204
[3]
  Ratio IC50: 35
[1]
  IC50: 9.79 nM

## CCc1nn(CCOCC(F)(F)F)c2c(Nc3ccncn3)nc(N3CCN[C@H](C)C3)nc12
[8]
  Vd: 7.8 L/kg
[9]
  half-life: 0.7 h
[10]
  clearance: 18.5 mL/min/kg
[1]
  IC50: 0.07 nM
Rattus norvegicus [11]
  Activity: 27 mmHg
Rattus norvegicus [12]
  Activity: Active
Rattus norvegicus [13]
  Activity: 27 mmHg
[14]
  half-life: 5.1 h
Rattus norvegicus [5]
  Activity: >15 mmHg
Rattus norvegicus [15]
  Activity: 23 mmHg

## CCc1nn(CCOC(C)C)c2c(Nc3ccccn3)nc(N3CCNCC3)nc12
[2]
  Ratio IC50: 52
[3]
  Ratio IC50: 50
[1]
  IC50: 0.86 nM
